Data from ChEMBL document CHEMBL4373686, “Methyl sulfonamide substituents improve the pharmacokinetic properties of bicyclic 2-pyridone based Chlamydia trachomatis inhibitors” (Medchemcomm, 2019).
Values after ≈ are worked out from the molar mass of the structure shown. Active and inactive are the calls of the source. The calls are words filed in the database; no cut-off is given here.

Key:
Chlamydia trachomatis [1] = experiment: (§1) Antibacterial activity against Chlamydia trachomatis 434/Bu serovar L2/ATCC VR-902B in HeLa 229 cells infected with cell lysates from 48 hrs at 2.5 uM compound treated HeLa 229 cells with Chlamydia trachomatis infection assessed as inhibition of reinfection and measured after 48 hrs post re-infection by DAPI staining based arrayscan automated microscopic method relative to control; type: functional, organism-based
In short: (§2)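 HeLa 229 cells infected with C. trachomatis L2 EBs at MOI 0.3–0.5; compound added in RPMI 1 h post infection; 44–48 h, then water lysis. 10-fold serial dilutions of lysate reinfect fresh HeLa; 44–46 h, methanol fixed, anti-Chlamydia/FITC antibody plus DAPI stain, IFUs counted by automated microscopy; % IFU versus DMSO control; three independent experiments, duplicates.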

HeLa 229 = experiment: Cytotoxicity against human HeLa 229 cells assessed as cell viability at 10 uM after 48 hrs resazurin dye based fluorescence method relative to control; settings: hela 229, 48 h
In short: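 HeLa cells in colorless DMEM with 10% FBS, compound in 0.5% DMSO for 48 h; resazurin added, 3 h at 37 °C, 5% CO2, dark; fluorescence ex 535/em 595 nm; triplicate wells as percent of DMSO control.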

[2] = Intrinsic clearance in mouse liver microsomes at 1 uM incubated for 5 to 60 mins in presence of NADPH by LC-MS/MS analysis; type: ADME, Microsome
In short: (§3)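 Liver microsomes 0.5 mg/ml, compound 1 μM in 100 mM phosphate pH 7.4; started with 1 mM NADPH (final). Sampled 0–60 min, quenched in cold acetonitrile, parent remaining by LC-MS/MS; ln % remaining versus time fitted by linear regression.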

[3] = Solubility of compound in PBS at 0.2 to 0.5 mg after 48 hrs by LC-MS/MS based shake flask method; type: physicochemical
[4] = Intrinsic clearance in human liver microsomes at 1 uM incubated for 5 to 60 mins in presence of NADPH by LC-MS/MS analysis; type: ADME, Microsome; in short: as §3
[5] = AUC (0 to infinity) in C3H/HeOuJ mouse at 10 mg/kg, po measured upto 24 hrs; settings: in vivo
[6] = Fraction unbound in CD-1 mouse plasma at 10 uM incubated for 4 hrs by LC-MS/MS-based equilibrium dialysis method; type: ADME, cell-free
In short: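 Rapid equilibrium dialysis: 10% CD-1 mouse plasma in isotonic buffer spiked to 10 μM compound, 1% DMSO final, against phosphate buffer pH 7.4; 37 °C, 900 rpm, 4 h. Matrix-matched samples precipitated with methanol, LC-MS/MS; fu corrected for plasma dilution.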

[7] = AUC (0 to infinity) in C3H/HeOuJ mouse at 1 mg/kg, iv measured upto 24 hrs; settings: in vivo
[8] = Volume of distribution at steady state in C3H/HeJ mouse at 1 mg/kg, iv measured upto 24 hrs; type: ADME, organism-based; settings: in vivo
In short: (§4)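 Female C3H mice, three per dose and route; IV as 50 μL tail-vein injection in PBS with 10% cremophor, 5% EtOH, 4% DMSO; PO as 100 μL gavage in lipid-vehicle/water emulsion. Tail-vein blood at 10 min (IV) and 0.5–24 h; acetonitrile mixed, methanol extracted, LC-MS/MS against spiked blank blood standards; non-compartmental analysis, errors as SD.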

[9] = Clearance in C3H/HeOuJ mouse at 1 mg/kg, iv measured upto 24 hrs; settings: in vivo
[10] = Toxicity in C3H/HeJ mouse infected with Chlamydia trachomatis serovar D/ATCC VR-885 assessed as vital signs at 10 mg/kg, po BID administered 21 consecutive days; type: organism-based; settings: in vivo, in the assay text read “7 consecutive days” for “21 consecutive days”
In short: (§5)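 Female C3H/HeJ mice given 2.4 mg medroxyprogesterone acetate s.c. 10 and 3 days before intravaginal infection (5000 CFU). Nine mice dosed by gavage 100 μL of 2.33 mg/mL emulsion, twice daily; vehicle and doxycycline groups. Vaginal swabs on days 2–21 titrated on HeLa cells, immunostained, counted by automated microscopy.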

[11] = Tmax in C3H/HeOuJ mouse at 10 mg/kg, po measured upto 24 hrs; settings: in vivo
[12] = Cmax in C3H/HeOuJ mouse at 1 mg/kg, iv measured upto 24 hrs; settings: in vivo
[13] = Half life in C3H/HeJ mouse at 1 mg/kg, iv measured upto 24 hrs; type: ADME, organism-based; settings: in vivo; in short: as §4
[14] = Cmax in C3H/HeJ mouse at 10 mg/kg, po measured upto 24 hrs; type: ADME, organism-based; set-up: dose 10 mg/kg, route oral; settings: in vivo; in short: as §4
[15] = Half life in C3H/HeOuJ mouse at 10 mg/kg, po measured upto 24 hrs; settings: in vivo
[16] = Apparent permeability from apical to basolateral side in human Caco2 cells at 1 uM after 15 to 60 mins by LC-MS/MS analysis; type: ADME, cell-based; settings: caco-2, 1 µM
In short: (§6)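 Caco-2 monolayers (passage 94–105) used on day 21 on filter supports; 1 μM donor solution applied apical or basolateral, pH 7.4 both chambers, 37 °C, 500 rpm stirring. Receiver sampled at 15, 30, 60 min, donor at 60 min for mass balance; LC-MS/MS with warfarin internal standard.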

Chlamydia trachomatis [17] = experiment: as §1, with “1” for “2.5”; type: functional, organism-based; in short: as §2
[18] = Efflux ratio of apparent permeability in human Caco2 cells at 1 uM after 15 to 60 mins by LC-MS/MS analysis; type: ADME, cell-based; settings: caco-2, 1 µM; in short: as §6
Chlamydia trachomatis [19] = experiment: Antibacterial activity against Chlamydia trachomatis serovar D/ATCC VR-885 infected in C3H/HeJ mouse assessed as reduction in vaginal infection at 10 mg/kg, po BID administered 21 consecutive days by vaginal swab based immunostaining arrayscan automated microscopic method; type: functional, organism-based; settings: in the assay text read “7 consecutive days” for “21 consecutive days”; in short: as §5
[20] = Oral bioavailability in C3H/HeOuJ mouse at 10 mg/kg measured upto 24 hrs; settings: in vivo
[21] = Cmax in C3H/HeJ mouse at 1.2 mg/kg, iv measured upto 24 hrs; settings: in vivo
[22] = Clearance in C3H/HeJ mouse at 1.2 mg/kg, iv measured upto 24 hrs; settings: in vivo
[23] = AUC (0 to infinity) C3H/HeJ mouse at 1.2 mg/kg, iv measured upto 24 hrs; settings: in vivo
[24] = Volume of distribution at steady state in C3H/HeJ mouse at 1.2 mg/kg, iv measured upto 24 hrs; settings: in vivo
[25] = Half life in C3H/HeJ mouse at 1.2 mg/kg, iv measured upto 24 hrs; settings: in vivo
[26] = Volume of distribution at steady state in C3H/HeJ mouse at 0.9 mg/kg, iv measured upto 24 hrs; settings: in vivo
[27] = Clearance in C3H/HeOuJ mouse at 0.9 mg/kg, iv measured upto 24 hrs; type: ADME, organism-based; settings: in vivo; in short: as §4
[28] = AUC (0 to infinity) C3H/HeOuJ mouse at 0.9 mg/kg, iv measured upto 24 hrs; type: ADME, organism-based; set-up: dose 0.9 mg/kg, route intravenous, time infinity; settings: in vivo; in short: as §4
[29] = Half life in C3H/HeOuJ mouse at 0.9 mg/kg, iv measured upto 24 hrs; type: ADME, organism-based; settings: in vivo; in short: as §4
[30] = Cmax in C3H/HeOuJ mouse at 0.9 mg/kg, iv measured upto 24 hrs; type: ADME, organism-based; set-up: dose 0.9 mg/kg, route intravenous; settings: in vivo; in short: as §4

Row | SMILES | inhibition (Chlamydia trachomatis [1]) [%] | Activity (HeLa 229) [%] | inhibition (Chlamydia trachomatis [17]) [%] | further results
1 | COc1c(Cc2cccc(C)c2C)c(N)c(=O)n2c1SCC2C(=O)Nc1cc(C)cc(F)c1 (racemic) | 47 | 92 | – | –
2 | COc1c(Cc2cccc3ccccc23)c(N)c(=O)n2c1SCC2C(=O)Nc1ccc(C)cc1 (racemic) | 51 | 91 | – | –
3 | CS(=O)(=O)Nc1c(Cc2cccc3ccccc23)cc(=O)n2c1SCC2C(=O)Nc1ccccc1 (racemic) | 89 | 94 | 23 | CLH [2]: 59 µL/min/mg; solubility thermodynamic at 48 h [3]: 1.3 µM (≈ 0.657 µg/mL); CLH [4]: 39 µL/min/mg; AUC [5]: 20.3 µM·h; Fu [6]: 0.39%; AUC [7]: 4.8 µM·h; Vdss [8]: 0.62 L/kg; CL [9]: 0.01 L/h; Activity [10]: Non-Toxic; Tmax [11]: 1 h; Cmax [12]: 1700 nM; t1/2 [13]: 5.3 h; Cmax [14]: 3700 nM; t1/2 [15]: 2.6 h; Papp [16]: 30 ×10⁻⁶ cm/s; Ratio [18]: 2; Activity (Chlamydia trachomatis [19]): inactive; F [20]: 41%
4 | CS(=O)(=O)Nc1c(Cc2cccc3ccccc23)cc(=O)n2c1SCC2c1nc(-c2ccccc2)n[nH]1 (racemic) | 20 | 93 | – | –
5 | COc1c(Cc2cccc(C)c2C)cc(=O)n2c1SCC2c1nc(-c2ccccc2)no1 (racemic) | 1 | 91 | – | –
6 | COc1c(Cc2cccc(C)c2C)cc(=O)n2c1SCC2C(=O)Nc1ccccc1 (racemic) | 51 | 89 | 22 | –
7 | Nc1c(Cc2cccc3ccccc23)c(C2CC2)c2n(c1=O)C(C(=O)Nc1ccccc1)CS2 (racemic) | 98 | – | 94 | –
8 | Nc1c(Cc2cccc3ccccc23)c(C2CC2)c2n(c1=O)C(n1cc(-c3ccccc3)nn1)CS2 (racemic) | 91 | – | 90 | CLH [2]: 135 µL/min/mg; Cmax [21]: 40 nM; solubility thermodynamic at 48 h [3]: 0.31 µM (≈ 0.152 µg/mL); CLH [4]: 187 µL/min/mg; Fu [6]: < 0.1%; CL [22]: 0.51 L/h; AUC(0-inf) [23]: 0.1 µM·h; Vdss [24]: 27 L/kg; t1/2 [25]: 3.7 h; Papp [16]: 0.33 ×10⁻⁶ cm/s; Ratio [18]: 0.6
9 | Cc1cc(F)cc(NC(=O)C2CSc3c(NS(C)(=O)=O)c(Cc4cccc5ccccc45)cc(=O)n32)c1 (racemic) | 6 | 91 | 6 | –
10 | COC(=O)Nc1c(Cc2cccc3ccccc23)cc(=O)n2c1SCC2C(=O)Nc1ccccc1 (racemic) | 12 | 88 | – | –
11 | COc1c(Cc2cccc3ccccc23)cc(=O)n2c1SCC2C(=O)Nc1ccc(C)cc1 (racemic) | 94 | 89 | 62 | –
12 | COc1c(Cc2cccc(C)c2C)c(N)c(=O)n2c1SCC2C(=O)Nc1ccccc1 (racemic) | 25 | 94 | – | –
13 | COc1c(Cc2cccc(C)c2C)cc(=O)n2c1SCC2C(=O)Nc1ccc(C)cc1 (racemic) | 98 | 88 | 71 | –
14 | O=C(Nc1ccccc1)C1CSc2c(O)c(Cc3cccc4ccccc34)cc(=O)n21 (racemic) | 21 | 93 | – | –
15 | CC(C)Nc1c(Cc2cccc3ccccc23)cc(=O)n2c1SCC2C(=O)Nc1ccccc1 (racemic) | 79 | 91 | 25 | –
16 | CS(=O)(=O)Nc1c(Cc2cccc3ccccc23)cc(=O)n2c1SCC2n1cc(-c2ccccc2)nn1 (racemic) | 88 | 91 | – | –
17 | CC(=O)Nc1c(Cc2cccc3ccccc23)cc(=O)n2c1SCC2C(=O)Nc1ccccc1 (racemic) | 3 | 90 | 44 | –
18 | COc1c(Cc2cccc3ccccc23)cc(=O)n2c1SCC2C(=O)Nc1ccccc1 (racemic) | 24 | 91 | – | –
19 | COc1c(Cc2cccc(C)c2C)c(N)c(=O)n2c1SCC2c1nc(-c2ccccc2)no1 (racemic) | 17 | 94 | – | –
20 | COc1c(Cc2cccc(C)c2C)c(N)c(=O)n2c1SCC2C(=O)Nc1ccc(C)cc1 (racemic) | 56 | 93 | – | –
21 | O=C(Nc1ccccc1)C1CSc2c(C3CC3)c(Cc3cccc4ccccc34)cc(=O)n21 (racemic) | 87 | – | 67 | –
22 | COc1c(Cc2cccc3ccccc23)c(N)c(=O)n2c1SCC2C(=O)Nc1ccccc1 (racemic) | 25 | 94 | – | –
23 | CN(C)c1c(Cc2cccc3ccccc23)cc(=O)n2c1SCC2C(=O)Nc1ccccc1 (racemic) | 94 | 92 | 78 | –
24 | COc1c(Cc2cccc3ccccc23)cc(=O)n2c1SCC2n1cc(-c2ccccc2)nn1 (racemic) | 81 | 87 | – | –
25 | Cc1cccc(NC(=O)C2CSc3c(NS(C)(=O)=O)c(Cc4cccc5ccccc45)cc(=O)n32)c1 (racemic) | -2 | 92 | – | –
26 | COc1c(Cc2cccc(C)c2C)cc(=O)n2c1SCC2C(=O)Nc1cc(C)cc(F)c1 (racemic) | 95 | 90 | 77 | Vdss [26]: 1.1 L/kg; CLH [2]: 440 µL/min/mg; solubility thermodynamic at 48 h [3]: 0.32 µM (≈ 0.145 µg/mL); CLH [4]: 184 µL/min/mg; CL [27]: 0.04 L/h; Fu [6]: 0.1%; AUC(0-inf) [28]: 0.95 µM·h; t1/2 [29]: 1.2 h; Cmax [30]: 410 nM; Papp [16]: 2.1 ×10⁻⁶ cm/s; Ratio [18]: 3.2
